Results as given in ChEMBL document CHEMBL1128466, “Synthesis and antimalarial activities of several fluorinated artemisinin derivatives” (1995).

Legend:
Format in all cases: functional
Plasmodium falciparum [1] = assay: Relative activity against Plasmodium falciparum W2 compared to arteether as IC50 ratio
Plasmodium falciparum [2] = assay: Relative activity against Plasmodium falciparum W-2 compared to of IC50 value of artemisinin as IC50 ratio
Plasmodium falciparum [3] = assay: Relative activity against Plasmodium falciparum D6 compared to arteether as IC50 ratio
Plasmodium falciparum [4] = assay: Relative activity against Plasmodium falciparum D6 compared to artemisinin as IC50 ratio
Plasmodium falciparum [5] = assay: Relative activity against Plasmodium falciparum FCR3 compared to artemisinin as IC50 ratio
Method in brief: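 In vitro screen of P. falciparum strain FCR3 cultures by a modified Desjardins method. The value is the ratio of artemisinin activity to that of each fluorinated derivative.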

`CCO[C@H]1O[C@@H]2O[C@@]3(C)CC[C@H]4[C@H](C(F)F)CC[C@@H]([C@H]1C)[C@@]24OO3` was tested, and the Ratio (Plasmodium falciparum [1]) was 1.5, the Ratio (Plasmodium falciparum [2]) was 2 and the Ratio (Plasmodium falciparum [3]) was 0.3. For the same compound, the Ratio (Plasmodium falciparum [4]) was 1.

`C[C@@H]1CC[C@H]2[C@@](C)(O)[C@@H](OCc3cccc(F)c3)O[C@@H]3O[C@@]4(C)CC[C@@H]1[C@]32OO4` showed a Ratio (Plasmodium falciparum [5]) of 0.11.

Compound `CCO[C@H]1O[C@@H]2O[C@@]3(C)CC[C@H]4[C@H](C)CC[C@@H]([C@]1(C)O)[C@@]24OO3` has a Ratio (Plasmodium falciparum [2]) of 0.3 and a Ratio (Plasmodium falciparum [4]) of 0.45.

`C[C@@H]1CC[C@H]2[C@@](C)(O)[C@@H](OCC(F)(F)F)O[C@@H]3O[C@@]4(C)CC[C@@H]1[C@]32OO4` showed a Ratio (Plasmodium falciparum [2]) of 0.14 and a Ratio (Plasmodium falciparum [4]) of 0.15.

With `CCO[C@H]1O[C@@H]2O[C@@]3(C)CC[C@H]4[C@H](C)CC[C@@H]([C@@]1(C)O)[C@@]24OO3` the Ratio (Plasmodium falciparum [2]) was 0.06 and the Ratio (Plasmodium falciparum [4]) was 0.08.

Work on `CCO[C@H]1O[C@@H]2O[C@@]3(C)CC[C@H]4[C@H](C=O)CC[C@@H]([C@H]1C)[C@@]24OO3` yielded a Ratio (Plasmodium falciparum [1]) of 0.8, a Ratio (Plasmodium falciparum [2]) of 1.4 and a Ratio (Plasmodium falciparum [3]) of 0.1. The Ratio (Plasmodium falciparum [4]) was 1.2.

Work on `C[C@@H]1CC[C@H]2[C@@](C)(O)[C@@H](OCc3c(F)c(F)c(F)c(F)c3F)O[C@@H]3O[C@@]4(C)CC[C@@H]1[C@]32OO4` yielded a Ratio (Plasmodium falciparum [5]) of 0.1.

`CCO[C@H]1O[C@@H]2O[C@@]3(C)CC[C@H]4[C@H](C)C(=O)C[C@@H]([C@H]1C)[C@@]24OO3` was tested, and the Ratio (Plasmodium falciparum [1]) was 0.6, the Ratio (Plasmodium falciparum [2]) was 1.2 and the Ratio (Plasmodium falciparum [3]) was 0.05. The Ratio (Plasmodium falciparum [4]) was 0.5.

In the case of `C[C@@H]1CC[C@H]2[C@@](C)(O)[C@@H](OCc3ccccc3F)O[C@@H]3O[C@@]4(C)CC[C@@H]1[C@]32OO4`, the Ratio (Plasmodium falciparum [5]) is reported as 0.11.

For `C[C@H]1[C@@H](OCc2ccc(F)cc2)O[C@@H]2O[C@@]3(C)CC[C@H]4[C@H](C)CC[C@@H]1[C@@]24OO3`, the Ratio (Plasmodium falciparum [5]) was 0.04.

`C[C@H]1[C@@H](CC(F)F)O[C@@H]2O[C@@]3(C)CC[C@H]4[C@H](C)CC[C@@H]1[C@@]24OO3` gave a Ratio (Plasmodium falciparum [1]) of 0.73, a Ratio (Plasmodium falciparum [2]) of 1.1 and a Ratio (Plasmodium falciparum [3]) of 1.3. For the same compound, the Ratio (Plasmodium falciparum [4]) was 3.8.

Work on `C[C@@H]1CC[C@H]2[C@@](C)(O)[C@@H](OCc3ccc(F)cc3)O[C@@H]3O[C@@]4(C)CC[C@@H]1[C@]32OO4` yielded a Ratio (Plasmodium falciparum [5]) of 0.1.

`C[C@@H]1CC[C@H]2[C@](C)(O)[C@@H](OCC(F)(F)F)O[C@@H]3O[C@@]4(C)CC[C@@H]1[C@]32OO4` was tested, and the Ratio (Plasmodium falciparum [2]) was 1.5 and the Ratio (Plasmodium falciparum [4]) was 1.8.

`CCO[C@H]1O[C@@H]2O[C@@]3(C)CC[C@H]4C(C)=C(F)C[C@@H]([C@H]1C)[C@@]24OO3` gave a Ratio (Plasmodium falciparum [1]) of 0.3, a Ratio (Plasmodium falciparum [2]) of 0.5 and a Ratio (Plasmodium falciparum [3]) of 0.2. For the same compound, the Ratio (Plasmodium falciparum [4]) was 0.6.

For `C[C@H]1[C@@H](CC(C)(F)F)O[C@@H]2O[C@@]3(C)CC[C@H]4[C@H](C)CC[C@@H]1[C@@]24OO3`, the Ratio (Plasmodium falciparum [1]) was 0.3, the Ratio (Plasmodium falciparum [2]) was 0.5 and the Ratio (Plasmodium falciparum [3]) was 0.4. It also gave a Ratio (Plasmodium falciparum [4]) of 1.2.

`CCO[C@H]1O[C@@H]2O[C@@]3(C)CC[C@H]4[C@H](C)C(F)(F)C[C@@H]([C@H]1C)C24OO3` (single isomer, unassigned) showed a Ratio (Plasmodium falciparum [1]) of 0.8, a Ratio (Plasmodium falciparum [2]) of 1.2 and a Ratio (Plasmodium falciparum [3]) of 0.5. For the same compound, the Ratio (Plasmodium falciparum [4]) was 1.4.
